Test results published in article PMC3680370 (Journal of medicinal chemistry, 2012).

Columns and labels:
[1] = system: primary cortical cultures; format: cell-based, rat; conditions: drug 50 μM; for effect of GABAA blockade by picrotoxin on neuroprotection: picrotoxin 100 μM added 1 h before glutamate 100 μM, MTT at 24 h
Method in brief: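 Cortical neurons from E17 Sprague Dawley rat embryos, plated at 3×10^5 cells/cm2 on poly-L-lysine and switched to serum-free neurobasal/B27 at 24 h, were used at 10–11 DIV. Picrotoxin 100 μM was given 1 h before glutamate 100 μM, or omitted in a parallel run. Test compound or muscimol (50 μM final) followed 1 h after glutamate. MTT survival at 24 h was normalised to vehicle controls; mean ± SEM, n=6.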

[2] = system: rats with cognitive deficits in the cholinergic systems of the basal forebrain; conditions: cited from earlier work
[3] = system: primary cortical cultured neurons; assay: Transient OGD followed by reoxygenation in primary neuronal cultures; format: cell-based, rat; conditions: for neuroprotection against OGD: primary neurons, 50 μM
Method in brief: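 Cortical neurons came from E17 Sprague Dawley rat embryos. They were plated at 3×10^5 cells/cm2 on poly-L-lysine, then kept in serum-free neurobasal/B27 medium. On day 8–10, cultures had 2 h OGD at 37°C (95% N2/5% CO2) in deoxygenated, glucose-free HEPES-buffered salt solution, pH 7.4. They then had 24 h normoxic reoxygenation in fresh medium. Test compound (50 μM) was present throughout. Viability was read by MTT, death by LDH.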

rabbits = conditions: cited from earlier work
[4] = system: rat primary cortical neurons; assay: NMDA induced cytotoxicity in primary neurons; format: cell-based; conditions: NMDA 100 μM; compounds 50 μM
SH-SY5Y cell cultures = assay: Excitotoxic insults; format: cell-based, human; conditions: excitotoxic insults including glutamate, NMDA, OGD; data not shown
[5] = Stability of NO-chimera in neutral phosphate buffer; format: physicochemical; conditions: for stability in phosphate buffer: phosphate buffer 100 mM, pH 7.4, room temperature, HPLC-UV or LC-MS
Method in brief: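 NO-chimeras were incubated in 100 mM phosphate buffer, pH 7.4, at room temperature in the HPLC autosampler. Aliquots were injected repeatedly, at intervals set by each compound's stability (about 7 or 67 min). Analysis used reverse-phase C18 HPLC with UV at 254 nm and a water/methanol vs acetonitrile gradient with 0.1% formic acid. Percent remaining was the parent:internal-standard peak-area ratio over the time-zero value.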

[6] = Brain bioavailability by LC-MS/MS; format: in vivo; conditions: mice, 20 min after i.p. administration; for MZ metabolite in the brain after NO-chimera administration: metabolite 22a from 32a, 26 from 28
Method in brief: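 Male C57BL/6 mice (8–10 weeks, 20–25 g) got one i.p. dose of 4.5 μmol/kg, equimolar with the parent methylthiazole, at 0.1 ml/25 g; four mice per drug. Brains were taken 20 min post-dose and extracted with cold acetonitrile/MeOH (1:1) plus internal standard. After homogenising, 4°C centrifugation and re-extraction, extracts were cleared at −20°C and dried under N2. Analytes were measured by C18 HPLC (formic acid gradient).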

Cc1ncsc1C(CO)c1ccccc1 (stereo not drawn) [22a, β-phenyl-4-methyl-5-thiazoleethanol]
effect of GABAA blockade by picrotoxin on neuroprotection [1]: mirrored that by muscimol

Cc1ncsc1CCO[N+](=O)[O-] [compound 1]
learning and memory [2]: significantly improved learning and memory

Cc1ncsc1C(OCCOCCO)c1ccccc1 (centres unmarked) [compound 41, [2-[(4-methyl-5-thiazolyl)phenylmethoxy]ethoxy]ethanol]
effect of GABAA blockade by picrotoxin on neuroprotection [1]: intermediate neuroprotective mechanisms

4-Butyl-1-[(4-methyl-5-thiazolyl)phenylmethyl]-1H-1,2,3-triazole [5a]
% normalized to CMZ after OGD ([3]; test compounds 50 μM during 2-hour OGD and 24-hour reoxygenation, MTT assay at 24 h normalized to vehicle (0% survival) and CMZ (100% survival), mean ± SEM (n=6)): 26.8 ± 5.2%

Cc1ncsc1CCO [HMZ, 5-(2-hydroxyethyl)-4-methylthiazole]
anticonvulsant activity (rabbits): anticonvulsant agent

Cc1ncsc1CCCl [CMZ, clomethiazole, reference compound]
neuroprotection against NMDA induced cytotoxicity [4]: inhibited reproducibly | neuroprotection in SH-SY5Y cells (SH-SY5Y cell cultures): did not produce robust and reproducible neuroprotection

Cc1ncsc1C(Cc1ccccc1)O[N+](=O)[O-] (stereo not drawn) [compound 33, α-(Phenylmethyl)-(4-methyl-5-thiazolyl)methanenitrate]
stability in phosphate buffer [5]: stability over 5 days at room temperature

Cc1ncsc1C(CO[N+](=O)[O-])n1nncc1-c1cccnc1 (stereo not drawn) [compound 29, β-(4-methyl-5-thiazolyl)-[5-(3-pyridinyl)-1H-1,2,3-Triazole-1-ethane]-1-nitrate]
stability in phosphate buffer [5]: stability over 5 days at room temperature

Cc1ncsc1C(CO[N+](=O)[O-])c1ccccc1 (stereo not drawn) [32a, β-phenyl-(4-methyl-5-thiazolyl)ethane-1-nitrate]
brain bioavailability of NO-chimera [6]: good brain bioavailability | MZ metabolite in the brain after NO-chimera administration [6]: observed in the brain

Cc1ncsc1C(c1ccccc1)n1cc(-c2cncc(O)c2)nn1 (centres unmarked) [compound 16, 5-[1-[(4-Methyl-5-thiazolyl)phenylmethyl]-1H-1,2,3-triazol-4-yl]-3-pyridinol]
neuroprotection against OGD [3]: retained neuroprotective efficacy comparable to CMZ

Cc1ncsc1C(OC(=O)C1(CO[N+](=O)[O-])CC1)c1ccccc1 (centres unmarked) [compound 36, [1-[(nitrooxy)methyl]cyclopropanecarboxyl]-[(4-methyl-5-thiazolyl)phenylmethyl] ester]
half-life ([5]; phosphate buffer, pH 7.4): ~30 min

Cc1ncsc1C(NC(=O)OCCCCO[N+](=O)[O-])c1ccccc1 (centres unmarked) [compound 43, N-[(4-Methyl-5-thiazolyl)phenylmethyl]-[4-(nitrooxy)butyl] carbamate]
stability in phosphate buffer [5]: stable

Cc1ncsc1C(CO)n1cc(-c2cccnc2)nn1 (stereo not drawn) [compound 26, [1-[β-(4-Methyl-5-thiazolyl)ethanol]-4-(3-pyridinyl)]-1H-1,2,3-triazole]
effect of GABAA blockade by picrotoxin on neuroprotection [1]: intermediate neuroprotective mechanisms

Cc1ncsc1C(CO[N+](=O)[O-])n1cc(-c2cccnc2)nn1 (stereo not drawn) [compound 28, β-(4-methyl-5-thiazolyl)-[4-(3-pyridinyl)-1H-1,2,3-Triazole-1-ethane]-1-nitrate]
stability in phosphate buffer [5]: stability over 5 days at room temperature | MZ metabolite in the brain after NO-chimera administration [6]: readily detected

Cc1ncsc1C(OCCOCCO[N+](=O)[O-])c1ccccc1 (centres unmarked) [compound 40, 1-nitrooxy-2-[2-[(4-methyl-5-thiazolyl)phenylmethoxy]ethoxy]ethane]
stability in phosphate buffer [5]: stability over 5 days at room temperature

Cc1ncsc1C(c1ccccc1)n1cc(-c2cccnc2)nn1 (centres unmarked) [5d, 3-[1-[(4-methyl-5-thiazolyl)phenylmethyl]-1H-1,2,3-triazol-4-yl]pyridine]
neuroprotection against OGD [3]: excellent neuroprotectant | neuroprotection against NMDA induced cytotoxicity [4]: excellent neuroprotectant

Cc1ncsc1C(NC(=O)C1(CO[N+](=O)[O-])CC1)c1ccccc1 (centres unmarked) [compound 44, N-[(4-methyl-5-thiazolyl)phenylmethyl]-1-[(nitrooxy)methyl]cyclopropanecarboxamide]
stability in phosphate buffer [5]: stable

NCc1cc(O)no1 [muscimol, Muscimol, reference compound]
neuroprotection against glutamate toxicity ([1]; glutamate 100 μM, 24 h, MTT): effective neuroprotection | effect of GABAA blockade by picrotoxin on neuroprotection [1]: lost and reversed
